Published values collected from several papers.
Protocols differ between the studies behind these lines. pEC50, pIC50: −log10 of the molar value.

| SMILES | tested on | test | test system | setting | measurement | result |
| --- | --- | --- | --- | --- | --- | --- |
| COc1cc2nc(N3CCN(C(=O)C4COc5ccccc5O4)CC3)nc(N)c2cc1OC (stereo not shown) | CNE-2 | cell growth or viability, MTT | – | 48 h | pIC50 | 4.51 |
| C=C(F)C(=O)N1CCN(c2nc(OC[C@@H]3CCCN3C)nc3c2CCN(c2cccc4cccc(Cl)c24)C3)C[C@@H]1CC#N | SW756 | cell growth or viability, ATP luminescence | – | – | pIC50 | 6.05 |
| Nc1ccc(/C=C/C(=O)N2CCc3c(oc4c(-c5ccc(F)cc5)cc(-c5ccc(C(=O)N6C[C@@H]7[C@H](C6)C7(F)F)nn5)cc34)C2)cn1 | ASPC1 | cell growth or viability, CCK-8 | – | 72 h | pIC50 | 6.59 |
| Cc1nn(-c2ccccc2)c2c1C(c1ccc(Cl)cc1)N(C(=O)c1ccncc1)N2 (stereo not shown) | Cryptococcus neoformans | microbial growth | – | clinical isolate | MIC | 32 µg/mL |
| CC(C)=CCCC(C)=CC=O (mixture of isomers) | Cryptococcus neoformans | microbial killing, broth dilution | – | clinical isolate | MFC | 1600 µg/mL |
| Cc1nn(-c2ccccc2)c2c1C(c1c[nH]c3ccccc13)N(C(=O)c1ccncc1)N2 (stereo not shown) | Cryptococcus neoformans | microbial growth | – | clinical isolate | MIC | 4 µg/mL |
| Cc1c(C(=O)O)ccc2c3n(nc12)[C@@H]1[C@H](C3)N(CC2CC2)[C@@]2(C(=O)Nc3cc(Cl)ccc32)[C@H]1c1cccc(Cl)c1F | SW982 | cell growth or viability, resazurin | – | – | GI50 | 0.34 nM |
| Cc1nn(-c2ccccc2)c2c1C(c1ccco1)N(C(=O)c1ccncc1)N2 (stereo not shown) | Cryptococcus neoformans | microbial growth | – | clinical isolate | MIC | 2 µg/mL |
| C=CC(=O)NC1CCN(c2ncc3ncnc(Nc4ccc(Oc5ccc6c(c5)ncn6C)c(C)c4)c3n2)CC1 | LUDLU-1 | cell growth or viability | – | – | pEC50 | 5.21 |
| C=CC(=O)N1CCN(c2nc(=O)n(-c3c(C)ccnc3C(C)C)c3nc(-c4c(O)cccc4F)c(F)cc23)[C@@H](C)C1 | ASPC1 | cell growth or viability, ATP luminescence | – | – | pIC50 | < 5.00 |
| O=C(O)c1cn(C2CC2)c2cc(N3CCNCC3)c(F)cc2c1=O | Bacillus subtilis | microbial growth | ATCC6051 | – | MIC | 2 µM |
| Cc1nn(-c2ccccc2)c2c1C(c1ccc(O)cc1)N(C(=O)c1ccncc1)N2 (stereo not shown) | Cryptococcus neoformans | microbial growth | – | clinical isolate | MIC | > 100 µg/mL |
| O=C1C(Br)=C(Br)C(=O)c2ccccc21 | Nakaseomyces glabratus | microbial growth, broth dilution | ATCC2001 | 24 h | MIC | 6.25 µg/mL |
